From ChEMBL document CHEMBL1671647, “In vitro activity of LK-157, a novel tricyclic carbapenem as broad-spectrum {beta}-lactamase inhibitor” (Antimicrob Agents Chemother, 2009)
pIC50: −log10 of the molar value. In brackets after ≈: the same amount, converted by molar mass.

Legend:
[1] = Inhibition of Klebsiella pneumoniae Beta-lactamase SHV-1
Procedure, shortened: (§1)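 Purified β-lactamase (final 0.25 μg/ml) was preincubated with inhibitor for 10 min at 37°C in […] phosphate, pH 7, with 10% DMSO final. Prewarmed nitrocefin was then added (final […] as printed). A490 was read every 30 s for 10 min at 37°C to give initial rates. IC50 was fitted by sigmoidal nonlinear regression, from at least two independent experiments, with 95% CI.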

Enterobacter cloacae = experiment: Antibacterial activity against Enterobacter cloacae by broth microdilution method; assay type: functional
Procedure, shortened: (§2)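 Broth microdilution MICs per CLSI against clinical and ATCC isolates; stocks in distilled water, diluted with water or Mueller-Hinton broth, drug weights corrected for salt forms. Twofold series from 256 to 0.125 μg/ml or 25.6 to 0.0125 μg/ml. Inoculum 5 × 10^5 CFU/ml (final) by direct colony suspension. β-Lactamase inhibitors, when combined with a β-lactam, held constant at 4 μg/ml.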

[2] = Inhibition of Beta-lactamase TEM-1; procedure, shortened: as §1
Klebsiella sp. = experiment: Antibacterial activity against Klebsiella sp. by broth microdilution method; assay type: functional; procedure, shortened: as §2
Enterococcus sp. = experiment: Antibacterial activity against Enterococcus sp. by broth microdilution method; assay type: functional; procedure, shortened: as §2
Staphylococcus aureus [3] = experiment: Antibacterial activity against methicillin-susceptible Staphylococcus aureus by broth microdilution method; assay type: functional; procedure, shortened: as §2
Moraxella catarrhalis = experiment: Antibacterial activity against Moraxella catarrhalis by broth microdilution method; assay type: functional; procedure, shortened: as §2
Pseudomonas aeruginosa = experiment: Antibacterial activity against Pseudomonas aeruginosa by broth microdilution method; assay type: functional; procedure, shortened: as §2
[4] = Inhibition of Enterobacter cloacae Beta-lactamase AmpC; procedure, shortened: as §1
Citrobacter freundii = experiment: Antibacterial activity against Citrobacter freundii by broth microdilution method; assay type: functional; procedure, shortened: as §2
Escherichia coli = experiment: Antibacterial activity against Escherichia coli by broth microdilution method; assay type: functional; procedure, shortened: as §2
Staphylococcus aureus [5] = experiment: Antibacterial activity against methicillin-resistant Staphylococcus aureus by broth microdilution method; assay type: functional
Procedure, shortened: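 CLSI broth microdilution MIC against clinical isolates. In β-lactam combinations the inhibitor was held constant at 4 μg/ml. Inoculum was prepared by direct colony suspension, final 5 × 10^5 CFU/ml.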

Structure (SMILES)	pIC50 [1]	MIC (Enterobacter cloacae) [µg/mL]	MIC50 (Enterobacter cloacae) [µg/mL]	MIC90 (Enterobacter cloacae) [µg/mL]	pIC50 [2]	MIC (Klebsiella sp.) [µg/mL]	MIC50 (Klebsiella sp.) [µg/mL]	MIC90 (Klebsiella sp.) [µg/mL]	MIC (Enterococcus sp.) [µg/mL]	MIC (Staphylococcus aureus [3]) [µg/mL]	MIC50 (Moraxella catarrhalis) [µg/mL]	MIC90 (Moraxella catarrhalis) [µg/mL]	MIC (Pseudomonas aeruginosa) [µg/mL]	pIC50 [4]	MIC (Citrobacter freundii) [µg/mL]	MIC (Escherichia coli) [µg/mL]	MIC50 (Escherichia coli) [µg/mL]	MIC90 (Escherichia coli) [µg/mL]	MIC50 (Staphylococcus aureus [5]) [µg/mL]	MIC90 (Staphylococcus aureus [5]) [µg/mL]
C/C=C1/C(=O)N2C(C(=O)O)=C3[C@@H](OC)CCC[C@@H]3[C@H]12	6.82	> 25.6	> 25.6	> 25.6	7.26	6.4 (≈ 24.3 µM)	> 25.6	> 25.6	> 25.6	0.8 (≈ 3.04 µM)	0.8 (≈ 3.04 µM)	0.8 (≈ 3.04 µM)	> 25.6	7.21	> 25.6	> 25.6	> 25.6	> 25.6	> 256	> 256
O=C(O)[C@H]1/C(=C/CO)O[C@@H]2CC(=O)N21 [CLAVULANIC ACID]	7.55	–	–	–	7.52	–	–	–	–	–	–	–	–	3.87	–	–	–	–	–	–
CC1(C)[C@H](C(=O)O)N2C(=O)C[C@H]2S1(=O)=O [SULBACTAM]	5.40	–	–	–	5.97	–	–	–	–	–	–	–	–	4.92	–	–	–	–	–	–
C[C@]1(Cn2ccnn2)[C@H](C(=O)O)N2C(=O)C[C@H]2S1(=O)=O [TAZOBACTAM]	–	–	–	–	7.85	–	–	–	–	–	–	–	–	5.75	–	–	–	–	–	–
